Reference: publication PMC6937391 (Leukemia research, 2019)

Columns and labels:
[1] = test system: MM.1S cells; assay: Cell viability assay; format: cell-based; settings: Homo sapiens, MM1.S, 24 h, read-out: EC50 (cell viability)
Summary of the method: (§1)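 Cells kept in RPMI 1640 with 10% heat-inactivated FBS and penicillin/streptomycin at 37°C, 5% CO2. Plated 24 h before a 24 h exposure to test compound diluted from DMSO stock; vehicle controls got 1% DMSO. CellTiter-Glo added, equilibrated 5 min at 37°C, luminescence read at 470 nm (1 s). Survival as % of untreated control; EC50 from 3- or 4-parameter nonlinear regression.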

[2] = test system: Mino cells; assay: Cell viability assay; format: cell-based; settings: Homo sapiens, 24 h, read-out: EC50 (cell viability)
Summary of the method: as §1

[3] = test system: U266 cells; assay: Cell viability assay; format: cell-based; settings: Homo sapiens, U-266, 24 h, read-out: EC50 (cell viability)
Summary of the method: as §1

[4] = test system: U266 BzR cells; assay: Cell viability assay; format: cell-based; settings: Homo sapiens, U-266, 24 h, read-out: EC50 (cell viability)
[5] = biological target: T-L (β2) proteasomal sub-catalytic activity (Homo sapiens, UniProt Q99436); assay: Cell-based proteasome activity assay; settings: Ki50 T-L (β2), 24 h treatment
[6] = test system: Granta BzR cells; assay: Cell viability assay; format: cell-based; settings: 24 h, read-out: EC50 (cell viability)
[7] = test system: Mino BzR cells; assay: Cell viability assay; format: cell-based; settings: Homo sapiens, 24 h, read-out: EC50 (cell viability)
[8] = test system: Granta cells; assay: Cell viability assay; format: cell-based; settings: 24 h, read-out: EC50 (cell viability)
Summary of the method: as §1

[9] = test system: MM.1S BzR cells; assay: Cell viability assay; format: cell-based; settings: Homo sapiens, MM1.S, 24 h, read-out: EC50 (cell viability)
[10] = biological target: C-L (β1) proteasomal sub-catalytic activity (Homo sapiens, UniProt P28072); assay: Cell-based proteasome activity assay; settings: Ki50 C-L (β1), 24 h treatment

| Compound | EC50 [1] [nM] | EC50 [2] [nM] | EC50 [3] [nM] | EC50 [4] [nM] | Ki ([5]; ARD cells) [nM] | Ki ([5]; MM.1R cells) [nM] | Ki ([5]; U266 cells) [nM] | EC50 [6] [nM] | EC50 [7] [nM] | EC50 [8] [nM] | EC50 [9] [nM] | Ki ([10]; ARD cells) [nM] | Ki ([10]; MM.1R cells) [nM] | Ki ([10]; U266 cells) [nM] |
| --- | --- | --- | --- | --- | --- | --- | --- | --- | --- | --- | --- | --- | --- | --- |
| CC(C)C[C@H](NC(=O)CNC(=O)c1cc(Cl)ccc1Cl)B(O)O [IXA, ixazomib] | 25.5 ± 0.9 | 97.6 ± 4.6 | 34.7 ± 2.1 | 169 ± 15 | 92.8 ± 19.1 | 29.3 ± 7.83 | 74.9 ± 16.8 | 774 ± 150 | 336 ± 30 | 147 ± 12 | 449 ± 23 | 19.6 ± 8.32 | 7.41 ± 1.59 | 16.1 ± 4.01 |
| CC(C)C[C@H](NC(=O)[C@H](CCc1ccccc1)NC(=O)CN1CCOCC1)C(=O)N[C@@H](Cc1ccccc1)C(=O)N[C@@H](CC(C)C)C(=O)[C@@]1(C)CO1 [CAR, carfilzomib] | 5.5 ± 0.2 | 6.3 ± 0.3 | 6.9 ± 0.5 | 10.9 ± 1.4 | – | – | – | 24.2 ± 1.4 | 20.7 ± 0.7 | 11.7 ± 0.3 | 27.7 ± 1.6 | – | – | – |
| CC(C)C[C@H](NC(=O)[C@H](Cc1ccccc1)NC(=O)c1cnccn1)B(O)O [BTZ, bortezomib] | 2.31 ± 0.03 | 10 ± 0.4 | 2.7 ± 0.2 | 14.1 ± 2 | – | – | – | 51.5 ± 9.3 | 23.4 ± 1.1 | 14.9 ± 1.6 | 28.4 ± 0.6 | – | – | – |
